Measurements pooled from the literature.
Compare with care: the assays were run in different laboratories.
Read-out: cell growth or viability

`CC[C@H](C)[C@H](NC(=O)OCC1c2ccccc2-c2ccccc21)C(=O)Sc1cccccc1=O` has a CC50 of 42.6 µM (HepDES19; MTS; 72 h).
`O=P(O)(O)c1cc2c(O)c(c1)Cc1cc(P(=O)(O)O)cc(c1O)Cc1cc(P(=O)(O)O)cc(c1O)Cc1cc(P(=O)(O)O)cc(c1O)Cc1cc(P(=O)(O)O)cc(c1O)Cc1cc(P(=O)(O)O)cc(c1O)Cc1cc(P(=O)(O)O)cc(c1O)Cc1cc(P(=O)(O)O)cc(c1O)C2` gave a CC50 of 747 µM (HEK293; ATP luminescence; 24 h).
`Cc1nc(C(CN)NC(=O)C(=O)Nc2ccc3c(c2)OCO3)sc1CO` (centres unmarked) has a CC50 of no less than 650 µM (MT2; MTS; 96 h).
The CC50 of `CCOc1ccc(-c2nc(CNCCc3ccc(F)cc3)cs2)cc1` is reported as 39 µM (HEK293; MTT; 24 h).
`O=c1cccccc1Sc1cccccc1=O` has a CC50 of 20.8 µM (HepDES19; MTS; 72 h).
`NCCN(C(=O)c1ccc(Cl)cc1Cl)c1ccc(OCc2ccc(Cl)cc2)cc1` gave a CC50 of 7.96 µM (HEK293; MTT; 24 h).
The CC50 of `COC(=O)N[C@H](C(=O)N1CCC[C@H]1c1nc(-c2ccc(-c3ccc(-c4c[nH]c([C@@H]5CCCN5C(=O)[C@@H](NC(=O)OC)C(C)C)n4)cc3)cc2)c[nH]1)C(C)C` is reported as 90 µM (MT2; 5 days).
With `CC(C)c1cccc(=O)c(O)c1` the CC50 was 66.4 µM (HepDES19; MTS; 72 h).
The CC50 of `O[C@@H](c1cc(C(F)(F)F)nc2c(C(F)(F)F)cccc12)[C@H]1CCCCN1` is reported as 8.84 µM (HEK293; MTT; 24 h).
With `C=C(C)c1ccccc(=O)c1O` the CC50 was 53.5 µM (HepDES19; MTS; 72 h).
With `CC/C(=C(\c1ccccc1)c1ccc(OCCN(C)C)cc1)c1ccccc1` the CC50 was 9 µg/mL (HEK293; resazurin; 20 h).
`N#Cc1cc(Cl)cc(Oc2ccc(Cl)cc2OCCn2cc(Cl)c(=O)[nH]c2=O)c1` gave a CC50 of 31 µM (MT2).
The CC50 of `N=C(N)c1ccc(OCCCCCOc2ccc(C(=N)N)cc2)cc1` is reported as 82.9 µM (HEK293; MTT; 24 h).
For `CC1c2cc(c(O)c(O)c2O)C(C)c2cc(c(O)c(O)c2O)C(C)c2cc(c(O)c(O)c2O)C(C)c2cc1c(O)c(O)c2O` (centres unmarked), the CC50 was 402 µM (HEK293; MTT; 24 h).
